Measured values: publication PMC3140432 (Biochimica et biophysica acta, 2011)
Read-outs that look alike come from different tables or passages of the source.

Columns and labels:
Gβ1γ2 [1] = target: T1, Gβ1γ2 (Homo sapiens, UniProt P62873); assay: Surface plasmon resonance direct binding to immobilized biotinylated Gβ1γ2
Gβγ = Gβγ (Homo sapiens, UniProt P62873); assay: SPR direct binding to Gβγ with surface regeneration protocol; conditions: for Kd: Kd (μM), surface regeneration protocol, average of N experiments; for koff: read-out: koff (×10^−4s^−1)
How it was run: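 Gβ1γ2, biotinylated at the Gβ N-terminus, was captured on neutravidin amine-coupled to the sensor (2000–10000 µRIU), then blocked with 1 mM biotin. The run used 50 mM HEPES pH 7.6, 1 mM EDTA, 100 mM NaCl, 0.1% C12E10, 1 mM DTT and 1.2% DMSO at 25°C. Dilutions were injected 7 min at 50 µL/min with 10 min dissociation. Regeneration was 3×30 s MgCl2/urea/guanidine-HCl. Data were reference/blank/DMSO-corrected, fitted by a regeneration kinetic model and averaged.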

Gβ1γ2 [2] = target: T1, Gβ1γ2; assay: [3H]-gallein binding to Gβγ, spin desalting column separation; conditions: 100 μM gallein or greater; 1 μM Gβγ
Gβ1His6γ2C68S = Gβ1His6γ2C68S (Homo sapiens, UniProt P62873); assay: Non-covalent nano ESI QToF mass spectrometry of Gβγ-gallein complexes; format: binding; conditions: collision energies that maintain some non-covalent Gβ-Gγ interactions
How it was run: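 Test compound (100 µM) mixed with 5 µM Gβ1His6γ2C68S in 20 mM ammonium acetate, pH 7.0, for 30 min at room temperature. Intact non-covalent complexes were analysed by nano-ESI QToF MS under mild ionisation at low and high collision cell voltage. The C68S mutation blocks Gγ2 lipidation, so no detergent was used.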

[3] = Kd (μM), kinetic titration, average of N experiments

| Compound | SPR response associated with binding to Gβγ (Gβ1γ2 [1]; control peptide, data not shown) | kon (Gβγ) [M⁻¹ s⁻¹] | Kd (Gβγ) [µM] | koff (Gβγ) [s⁻¹] | kon (Gβγ; read-out: kon (M^−1s^−1)) [M⁻¹ s⁻¹] | maximum binding stoichiometry (Gβ1γ2 [2]) | Kd (Gβ1γ2 [1]; [3]) [µM] | concentration above which non-specific/multiple binding sites were observed (Gβ1γ2 [1]; kinetic titration) | koff slower than that of M201 (Gβ1γ2 [1]; kinetic titration) [fold] | koff (Gβ1γ2 [1]; read-out: koff (×10^−4s^−1)) [s⁻¹] | kon (Gβ1γ2 [1]; read-out: kon (M^−1s^−1)) [M⁻¹ s⁻¹] | reversal of binding at higher collision energy (Gβ1His6γ2C68S) | Kd (Gβ1γ2 [1]; Kd (M), Equilibrium titration) [µM] | Kd (Gβ1γ2 [1]; Kd (M), Kinetic titration) [µM] | Kd (Gβ1γ2 [1]; average Kd) [µM] | Ka (association constant) (Gβ1γ2 [1]; equilibrium analysis, Rmax(obs) fit to 1:1 Langmuir isotherm, single data set) [M⁻¹] | koff (Gβ1γ2 [1]; read-out: koff (s^−1), Kinetic titration) [s⁻¹] | kon (Gβ1γ2 [1]; read-out: kon (M^−1s^−1), Kinetic titration) [M⁻¹ s⁻¹] |
| --- | --- | --- | --- | --- | --- | --- | --- | --- | --- | --- | --- | --- | --- | --- | --- | --- | --- | --- |
| SIGK(L9A): Control peptide, non-binding in the ELISA experiments (SIGKAFKIAGYPDYD) [reference compound] | did not elicit a response |  |  |  |  |  |  |  |  |  |  |  |  |  |  |  |  |  |
| O=C1OC2(c3ccccc31)c1ccc(O)c(O)c1Oc1c2ccc(O)c1O [Gallein, 3′, 4′, 5′, 6′-tetrahydroxyspiro[2-benzofuran-3, 9′-xanthene]-1-one] |  | 981 | 0.35 ± 0.03 | 0.00032 ± 2.7e-05 | 926 ± 55 | 1.6 moles of gallein to 1 mole of Gβγ | 0.407 ± 0.24 | above 30 μM | 10 | 0.00035 ± 4.5e-05 | 870 ± 112 | fully reversed |  |  |  |  |  |  |
| Nc1cccc(Nc2cc(S(=O)(=O)O)c(N)c3c2C(=O)c2ccccc2C3=O)c1 [compound 372, 1-amino-4-(3-aminoanilino)-9,10-dioxoanthracene-2-sulfonic acid] |  |  | 2.7 ± 0.45 | 0.00082 ± 0.00051 | 267 ± 137 |  | 2 ± 0.3 | > 20 µM | 10 | 0.00086 ± 0.00024 | 390 ± 93 |  |  |  |  |  |  |  |
| O=C(O)C1CCCCC1c1c2ccc(=O)c(O)c-2oc2c(O)c(O)ccc12 (stereo not shown) [M119, 2-(3,4,5-trihydroxy-6-oxoxanthen-9-yl)cyclohexane-1-carboxylic acid] |  |  |  |  |  |  |  |  |  | 0.0002 ± 8e-05 | 830 ± 200 |  | 0.46 | 0.12 | 0.276 ± 0.07 | 2.16e+06 | 0.00012 | 1027 ± 8 |
